Experimental data from ChEMBL document CHEMBL1143237, “Sulfonamide-1,2,4-triazole derivatives as antifungal and antibacterial agents: synthesis, biological evaluation, lipophilicity, and conformational studies” (Bioorg Med Chem, 2008).
Converted amounts (≈) assume the structure as drawn.

Experiments:
[1] = Partition coefficient, log P of the compound; type: physicochemical; conditions: octanol/water
In short: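 Calculated, not measured: AlogP, IAlogP, ClogP, Cosmo logP, mlogP, Kowwin and XlogP were computed and averaged.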

Enterobacter cloacae = assay: Antibacterial activity against Enterobacter cloacae after 24 hrs by microdilution test; type: functional
In short: (§1)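 Broth microdilution in LB medium in 96-well plates. Inoculum 1.0 × 10⁴ CFU per well, from a suspension set to 1.0 × 10⁵ CFU/ml in sterile saline. Compounds at […] µg/ml. Incubation 24 h at 28 °C. MIC is the lowest concentration with no visible growth under a binocular microscope. MBC by subculturing 2 µl into fresh broth for a further 72 h. OD540 read against blank. DMSO negative control.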

Salmonella enteritidis = assay: Antibacterial activity against Salmonella enteritidis ATCC 13076 after 24 hrs by microdilution test; type: functional, Salmonella enterica subsp. enterica serovar Enteritidis; conditions: Salmonella enterica, ATCC 13076, 24 h; in short: as §1
Salmonella typhimurium = assay: Antibacterial activity against Salmonella Typhimurium ATCC 13311 after 24 hrs by microdilution test; type: functional, Salmonella enterica subsp. enterica serovar Typhimurium; conditions: Salmonella enterica, ATCC 13311, 24 h; in short: as §1
[2] = tested on: Staphylococcus epidermidis; assay: Antibacterial activity against Staphylococcus epidermidis ATCC 12228 after 24 hrs by microdilution test; type: functional; conditions: ATCC 12228, 24 h; in short: as §1
Micrococcus luteus = assay: Antibacterial activity against Micrococcus flavus ATCC 10240 after 24 hrs by microdilution test; type: functional; conditions: ATCC 10240, 24 h; in short: as §1
Escherichia coli = assay: Antibacterial activity against Escherichia coli ATCC 35210 after 24 hrs by microdilution test; type: functional; conditions: ATCC 35210, 24 h; in short: as §1
Aspergillus flavus = assay: Antifungal activity against Aspergillus flavus ATCC 9643 after 72 hrs by microdilution test; type: functional; conditions: ATCC 9643, 72 h
In short: (§2)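 Modified microdilution in malt broth. Spores were washed from malt agar with sterile 0.85% saline containing 0.1% Tween 80 and adjusted to about 1.0 × 10⁵ per well. Compounds were dissolved in DMSO and tested at […] µg/ml. Incubation 72 h at 28 °C. MIC is the lowest concentration with no visible growth under a binocular microscope. MFC by 2 µl subculture and a further 72 h at 28 °C.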

Trichoderma viride = assay: Antifungal activity against Trichoderma viride IAM 5061 after 72 hrs by microdilution test; type: functional; in short: as §2
Talaromyces funiculosus = assay: Antifungal activity against Penicillium funiculosum ATCC 36839 after 72 hrs by microdilution test; type: functional; conditions: ATCC 36839, 72 h; in short: as §2
Aspergillus versicolor = assay: Antifungal activity against Aspergillus versicolor ATCC 11730 after 72 hrs by microdilution test; type: functional; conditions: ATCC 11730, 72 h; in short: as §2
Aspergillus ochraceus = assay: Antifungal activity against Aspergillus ochraceus ATCC 12066 after 72 hrs by microdilution test; type: functional; conditions: ATCC 12066, 72 h; in short: as §2
Aspergillus niger = assay: Antifungal activity against Aspergillus niger ATCC 6275 after 72 hrs by microdilution test; type: functional; conditions: ATCC 6275, 72 h; in short: as §2
Bacillus cereus = assay: Antibacterial activity against Bacillus cereus ATCC 10907 after 24 hrs by microdilution test; conditions: ATCC 10907, 24 h

Structure (SMILES)	logP [1]	MBC (Enterobacter cloacae) [µg/mL]	MIC (Enterobacter cloacae) [µg/mL]	MBC (Salmonella enteritidis) [µg/mL]	MIC (Salmonella enteritidis) [µg/mL]	MBC (Salmonella typhimurium) [µg/mL]	MIC (Salmonella typhimurium) [µg/mL]	MBC [2] [µg/mL]	MIC [2] [µg/mL]	MBC (Micrococcus luteus) [µg/mL]	MIC (Micrococcus luteus) [µg/mL]	MBC (Escherichia coli) [µg/mL]	MIC (Escherichia coli) [µg/mL]	MFC (Aspergillus flavus) [µg/mL]	MIC (Aspergillus flavus) [µg/mL]	MFC (Trichoderma viride) [µg/mL]	MIC (Trichoderma viride) [µg/mL]	MFC (Talaromyces funiculosus) [µg/mL]	MIC (Talaromyces funiculosus) [µg/mL]	MFC (Aspergillus versicolor) [µg/mL]	other results
COc1cc(Cc2n[nH]c(=S)n2-c2ccccc2)c(S(=O)(=O)N(C)C)cc1OC	1.72	100 (≈ 230 µM)	100 (≈ 230 µM)	150 (≈ 345 µM)	150 (≈ 345 µM)	150 (≈ 345 µM)	100 (≈ 230 µM)	150 (≈ 345 µM)	150 (≈ 345 µM)	150 (≈ 345 µM)	150 (≈ 345 µM)	150 (≈ 345 µM)	100 (≈ 230 µM)	100 (≈ 230 µM)	50 (≈ 115 µM)	100 (≈ 230 µM)	50 (≈ 115 µM)	100 (≈ 230 µM)	100 (≈ 230 µM)	150 (≈ 345 µM)	MIC (Aspergillus versicolor): 100 µg/mL (≈ 230 µM); MFC (Aspergillus ochraceus): 150 µg/mL (≈ 345 µM); MIC (Aspergillus ochraceus): 100 µg/mL (≈ 230 µM); MFC (Aspergillus niger): 150 µg/mL (≈ 345 µM); MIC (Aspergillus niger): 100 µg/mL (≈ 230 µM); MBC (Bacillus cereus): 150 µg/mL (≈ 345 µM); MIC (Bacillus cereus): 150 µg/mL (≈ 345 µM)
COc1cc(Cc2n[nH]c(=S)n2-c2ccc(Cl)cc2)c(S(=O)(=O)N2CCOCC2)cc1OC	2.25	100 (≈ 196 µM)	100 (≈ 196 µM)	150 (≈ 294 µM)	150 (≈ 294 µM)	150 (≈ 294 µM)	100 (≈ 196 µM)	150 (≈ 294 µM)	150 (≈ 294 µM)	150 (≈ 294 µM)	150 (≈ 294 µM)	150 (≈ 294 µM)	100 (≈ 196 µM)	150 (≈ 294 µM)	100 (≈ 196 µM)	150 (≈ 294 µM)	100 (≈ 196 µM)	150 (≈ 294 µM)	100 (≈ 196 µM)	150 (≈ 294 µM)	MIC (Aspergillus versicolor): 100 µg/mL (≈ 196 µM); MFC (Aspergillus ochraceus): 150 µg/mL (≈ 294 µM); MIC (Aspergillus ochraceus): 100 µg/mL (≈ 196 µM); MFC (Aspergillus niger): 150 µg/mL (≈ 294 µM); MIC (Aspergillus niger): 150 µg/mL (≈ 294 µM); MBC (Bacillus cereus): 150 µg/mL (≈ 294 µM); MIC (Bacillus cereus): 150 µg/mL (≈ 294 µM)
COc1cc(Cc2n[nH]c(=S)n2-c2ccc(Cl)cc2)c(S(=O)(=O)N2CCCCC2)cc1OC	3.31	100 (≈ 196 µM)	100 (≈ 196 µM)	150 (≈ 295 µM)	150 (≈ 295 µM)	150 (≈ 295 µM)	100 (≈ 196 µM)	150 (≈ 295 µM)	150 (≈ 295 µM)	150 (≈ 295 µM)	150 (≈ 295 µM)	150 (≈ 295 µM)	100 (≈ 196 µM)	150 (≈ 295 µM)	100 (≈ 196 µM)	150 (≈ 295 µM)	100 (≈ 196 µM)	150 (≈ 295 µM)	100 (≈ 196 µM)	150 (≈ 295 µM)	MIC (Aspergillus versicolor): 100 µg/mL (≈ 196 µM); MFC (Aspergillus ochraceus): 150 µg/mL (≈ 295 µM); MIC (Aspergillus ochraceus): 100 µg/mL (≈ 196 µM); MFC (Aspergillus niger): 150 µg/mL (≈ 295 µM); MIC (Aspergillus niger): 100 µg/mL (≈ 196 µM); MBC (Bacillus cereus): 150 µg/mL (≈ 295 µM); MIC (Bacillus cereus): 150 µg/mL (≈ 295 µM)
COc1cc(Cc2n[nH]c(=S)n2-c2ccccc2)c(S(=O)(=O)N2CCCC2)cc1OC	2.13	100 (≈ 217 µM)	100 (≈ 217 µM)	150 (≈ 326 µM)	150 (≈ 326 µM)	150 (≈ 326 µM)	150 (≈ 326 µM)	150 (≈ 326 µM)	150 (≈ 326 µM)	150 (≈ 326 µM)	150 (≈ 326 µM)	150 (≈ 326 µM)	150 (≈ 326 µM)	150 (≈ 326 µM)	100 (≈ 217 µM)	150 (≈ 326 µM)	150 (≈ 326 µM)	150 (≈ 326 µM)	100 (≈ 217 µM)	150 (≈ 326 µM)	MIC (Aspergillus versicolor): 100 µg/mL (≈ 217 µM); MFC (Aspergillus ochraceus): 150 µg/mL (≈ 326 µM); MIC (Aspergillus ochraceus): 100 µg/mL (≈ 217 µM); MFC (Aspergillus niger): 150 µg/mL (≈ 326 µM); MIC (Aspergillus niger): 150 µg/mL (≈ 326 µM); MBC (Bacillus cereus): 150 µg/mL (≈ 326 µM); MIC (Bacillus cereus): 150 µg/mL (≈ 326 µM)
